Laboratory results reported in ChEMBL document CHEMBL4270599, “Synthesis of a 3'-C-ethynyl-β-d-ribofuranose purine nucleoside library: Discovery of C7-deazapurine analogs as potent antiproliferative nucleosides” (Eur J Med Chem, 2018).

What was measured:
[1] = system: OVCAR-4; experiment: Cytotoxicity against human OVCAR4 cells after 48 hrs by SRB assay; type: functional; details: OVCAR-4, 48 h
[2] = system: K562; experiment: Cytotoxicity against human K562 cells after 48 hrs by SRB assay; type: functional; details: K562, 48 h
[3] = system: HOP-92; experiment: Cytotoxicity against human HOP92 cells after 48 hrs by SRB assay; type: functional; details: HOP-92, 48 h
[4] = system: OVCAR-3; experiment: Growth inhibition of human OVCAR3 cells assessed as cell growth at 10^-7 M incubated for 48 hrs by sulforhodamine B assay relative to control; type: functional; details: OVCAR-3, 48 h, read-out: Activity
[5] = system: UACC-257; experiment: Cytotoxicity against human UACC257 cells after 48 hrs by SRB assay; type: functional; details: UACC-257, 48 h
[6] = Antiproliferative activity against HELF cells after 4 days by Coulter counter method; type: cell-based; details: Homo sapiens, 96 h
[7] = system: SK-OV-3; experiment: Cytotoxicity against human SKOV3 cells after 48 hrs by SRB assay; type: functional; details: SK-OV-3, 48 h
[8] = system: Malme-3M; experiment: Growth inhibition of human MALME-3M cells assessed as cell growth at 10^-8 M incubated for 48 hrs by sulforhodamine B assay relative to control; type: functional; details: read-out: Activity
[9] = system: U-251; experiment: Cytotoxicity against human U251 cells after 48 hrs by SRB assay; type: functional; details: U-251, 48 h, read-out: LC50 (the source's name)
[10] = system: SW-620; experiment: Cytotoxicity against human SW620 cells after 48 hrs by SRB assay; type: functional; details: SW-620, 48 h
[11] = system: HT-29; experiment: Cytotoxicity against human HT-29 cells after 48 hrs by SRB assay; type: functional; details: HT-29, 48 h
[12] = system: CCRF-CEM; experiment: Antiproliferative activity against human CEM cells after 72 hrs by Coulter counter method; type: functional, cell-based
Procedure, shortened: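 Cell count assay in 96-well microtiter plates; (5–7.5) × 10⁴ tumor cells per well plus test compound. Cells proliferated at 37 °C in humidified CO₂-controlled atmosphere, 48 h for murine leukemia L1210, 72 h for human lymphocytic CEM and cervix carcinoma HeLa. Counted by Coulter counter; IC₅₀ is the concentration that inhibits proliferation by 50%.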

[13] = system: OVCAR-3; experiment: Growth inhibition of human OVCAR3 cells assessed as cell growth at 10^-6 M incubated for 48 hrs by sulforhodamine B assay relative to control; type: functional; details: OVCAR-3, 48 h, read-out: Activity
[14] = system: ACHN; experiment: Growth inhibition of human ACHN cells assessed as cell growth at 10^-5 M incubated for 48 hrs by sulforhodamine B assay relative to control; type: functional; details: read-out: Activity
[15] = system: A549; experiment: Growth inhibition of human A549/ATCC cells assessed as cell growth at 10^-8 M incubated for 48 hrs by sulforhodamine B assay relative to control; type: functional; details: A549, 48 h, read-out: Activity
[16] = system: HCT-116; experiment: Growth inhibition of human HCT116 cells assessed as cell growth at 10^-4 M incubated for 48 hrs by sulforhodamine B assay relative to control; type: functional; details: HCT-116, 48 h, read-out: Activity
[17] = system: KM12; experiment: Growth inhibition of human KM12 cells assessed as cell growth at 10^-7 M incubated for 48 hrs by sulforhodamine B assay relative to control; type: functional; details: KM12, 48 h, read-out: Activity
[18] = system: MDA-MB-468; experiment: Growth inhibition of human MDA-MB-468 cells assessed as cell growth at 10^-7 M incubated for 48 hrs by sulforhodamine B assay relative to control; type: functional; details: MDA-MB-468, 48 h, read-out: Activity
[19] = system: HOP-92; experiment: Growth inhibition of human HOP92 cells assessed as cell growth at 10^-7 M incubated for 48 hrs by sulforhodamine B assay relative to control; type: functional; details: HOP-92, 48 h, read-out: Activity
[20] = system: UACC-62; experiment: Cytotoxicity against human UACC62 cells after 48 hrs by SRB assay; type: functional; details: UACC-62, 48 h
[21] = system: HL-60(TB); experiment: Growth inhibition of human HL-60(TB) cells assessed as cell growth at 10^-7 M incubated for 48 hrs by sulforhodamine B assay relative to control; type: functional; details: HL-60, 48 h, read-out: Activity
[22] = system: UACC-257; experiment: Growth inhibition of human UACC257 cells assessed as cell growth at 10^-6 M incubated for 48 hrs by sulforhodamine B assay relative to control; type: functional; details: UACC-257, 48 h, read-out: Activity
[23] = system: SN12C; experiment: Growth inhibition of human SN12C cells assessed as cell growth at 10^-8 M incubated for 48 hrs by sulforhodamine B assay relative to control; type: functional; details: read-out: Activity
[24] = system: SF-295; experiment: Cytotoxicity against human SF295 cells after 48 hrs by SRB assay; type: functional; details: SF-295, 48 h
[25] = system: HOP-62; experiment: Growth inhibition of human HOP62 cells assessed as cell growth at 10^-7 M incubated for 48 hrs by sulforhodamine B assay relative to control; type: functional; details: HOP-62, 48 h, read-out: Activity
[26] = read-out: LC50 (the source's name)
[27] = read-out: pLC50 (the source's name) (converted)

C#C[C@@]1(O)[C@@H](CO)O[C@@H](n2cc(Cl)c3c(N)ncnc32)[C@@H]1O
GI50 ([1]; read-out: GI50): 292 to 358 nM
CC50 [1, 26]: > 100000 nM
TGI ([1]; read-out: TGI): 1980 to 5620 nM
GI50 ([2]; read-out: GI50): 78.1 to 126 nM
TGI ([2]; read-out: TGI): > 100000 nM
CC50 [2, 27]: > 100000 nM
TGI ([2]; read-out: pTGI): > 100000 nM
GI50 ([3]; read-out: GI50): 433 to 476 nM
CC50 [3, 26]: > 100000 nM
TGI ([3]; read-out: TGI): 3330 to 3740 nM
growth at 0.1 µM [4]: 74 to 77%
GI50 ([5]; read-out: GI50): 270 to 446 nM
CC50 [5, 26]: > 100000 nM
TGI ([5]; read-out: TGI): 63800 to 100000 nM
IC50 [6]: 9.2 nM
GI50 ([7]; read-out: GI50): 119 to 171 nM
CC50 [7, 26]: > 100000 nM
TGI ([7]; read-out: TGI): 467 to 573 nM
growth at 0.01 µM [8]: 93 to 100%
CC50 [9]: > 100000 nM
GI50 ([10]; read-out: GI50): 51.3 to 98 nM
TGI ([10]; read-out: TGI): > 100000 nM
CC50 [10, 27]: > 100000 nM
GI50 ([11]; read-out: GI50): 32.2 to 59.1 nM
CC50 [11, 26]: > 100000 nM
TGI ([11]; read-out: TGI): 747 to 100000 nM
IC50 [12]: 12 nM
growth at 1 µM [13]: 5 to 7%
growth at 10 µM [14]: -30%
growth at 0.01 µM [15]: 98 to 105%
growth at 100 µM [16]: 3 to 4%
growth at 0.1 µM [17]: 55 to 60%
growth at 0.1 µM [18]: 82 to 89%
growth at 0.1 µM [19]: 90%
CC50 [20, 26]: > 100000 nM
TGI ([20]; read-out: TGI): 383 nM
GI50 ([20]; read-out: pGI50 (converted)): 170 nM
TGI ([20]; read-out: pTGI (converted)): 380 nM
growth at 0.1 µM [21]: 19 to 47%
growth at 1 µM [22]: 12 to 29%
growth at 0.01 µM [23]: 85 to 90%
GI50 ([24]; read-out: GI50): 202 to 298 nM
CC50 [24, 26]: > 100000 nM
TGI ([24]; read-out: TGI): 1900 to 3200 nM
growth at 0.1 µM [25]: 74 to 86%
